Screening results (PubChem BioAssay)
PTEN del growth: growth suppression of PTEN-null HCT116, primary screen, cell-based, CellTiter-Glo; HCT116 PTEN-null viability, 60 h; stronger effect = lower value; viability, % at 10 µM; 140,000 compounds, 1.2% hits;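 active = viability at or below a set limit, 4 SD under the median of all tested compounds, cut at about 3.7% in these data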;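 note: PTEN knockout HCT116 line with beta catenin targeted HCT116 as companion control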
Lung fibro prol: antiproliferative effect on LL 47 fibroblasts – human, LL 47 cells, CellTiter-Glo luminescence, primary screen | LL 47 human lung fibroblast viability, ATP luminescence; stronger effect = lower value | viability, % at 10 µM | 85,000 compounds, 1.1% hits | AID 719, 2007;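 active = viability at or below 50% in the single dose screen; inactive = viability above 50%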;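 note: compound exposure lasted 72 h before the ATP readout; 100% = median luminescence of untreated cell-only wells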
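Test system: LL 47 human lung fibroblasts; Quantity: 1,150 cells/well; Buffer or medium: IMEM plus 15% FBS; Dosing: tenfold compound dosing solution, DMSO at 0.1%; Timing: overnight cell rest, 72 h compound treatment at 37 °C; Detection: ATP-based CellTiter-Glo luminescent readout; Read-out basis: viability percentage against median untreated-cell control; Controls: cell-only wells, no compound.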
HUVEC inhibit: inhibitors of HUVEC proliferation, primary screen, cell-based, 384-well. CellTiter-Glo luminescence, 72 h; stronger effect = lower value. viability, % at 10 µM (by protocol). 86,000 compounds, 1.1% hits. AID 648, 2007;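 active = viability at or below 30%; inactive = viability above 30%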;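 note: 100% = median luminescence of DMSO-only cell control wells on each plate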
HCT116 bCat-KO: primary screen for growth suppressors in beta-catenin knockout HCT116 cells (colon tumor, human); HCT116 beta-catenin knockout viability, CellTiter-Glo, 60 h; stronger effect = lower value; viability, % at 10 µM; 140,000 compounds, 1.5% hits;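 active = viability at or under a set limit, the compound median less 4 SD, cut at about 6% in these data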;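 note: 0% = Hyamine 1622 control at 20 µM and 100% = untreated cell control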
H69AR growth 86K: proliferation blockers of H69AR lung cancer cells, primary screen, cell-based, human, 86K library; H69AR lung tumor viability, ATP luminescence, 72 h; stronger effect = lower value; viability, % at 10 µM; 85,000 compounds, 6% hits; AID 598, 2007;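 active = viability at or below 40%; inactive = viability above 40%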;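 note: multidrug resistant small cell line overexpressing MRP-1 efflux transporter; 100% = mean luminescence of untreated control wells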
An asterisk follows results filed as active. The sample as a whole holds a higher share of hits than the screen did.

How did COc1cc(C(=O)Oc2ccccc2/C=N/NC(=O)c2ccc(Cl)cc2)cc(OC)c1OC do in these assays?
PTEN del growth: 6.4; HCT116 bCat-KO: 7.2

Results for CCOC(=O)c1c(C)n(C)c2cc(Br)c(C)cc12 ?
PTEN del growth: 95.2; Lung fibro prol: 99.2; HUVEC inhibit: 98.4; HCT116 bCat-KO: 90.5; H69AR growth 86K: 97.2

What do the screens show for `O=C(CSc1nnc(Cc2cccs2)n1Cc1ccco1)Nc1ccc(Br)cc1`?
PTEN del growth: 75.2; Lung fibro prol: 101.0; HUVEC inhibit: 89.2; HCT116 bCat-KO: 75.2; H69AR growth 86K: 71.5

How did Cc1cc(NCCCn2ccnc2)n2nc(C)c(-c3ccccc3)c2n1 do in these assays?
PTEN del growth: 89.5; Lung fibro prol: 92.6; HUVEC inhibit: 72.0; HCT116 bCat-KO: 84.3; H69AR growth 86K: 40.5

Results for Cc1nc(SCC(=O)c2c(C)[nH]c3ccccc23)c2c(=O)n(C)c(=O)n(CC(C)C)c2n1 ?
Lung fibro prol: 96.0; HUVEC inhibit: 82.7; H69AR growth 86K: 39.5*

How did O=C(c1ccc(C#CC2(O)CCCCC2)cc1)N1CCN(C(c2ccccc2)c2ccccc2)CC1 do in these assays?
PTEN del growth: 27.1; Lung fibro prol: 100.2; HUVEC inhibit: 85.0; HCT116 bCat-KO: 59.2; H69AR growth 86K: 34.0*

Results for COc1cccc(C(=O)N2CCN(C3CCN(Cc4ccccc4)CC3)CC2)c1 ?
PTEN del growth: 106.5; Lung fibro prol: 95.9; HUVEC inhibit: 104.1; HCT116 bCat-KO: 97.3; H69AR growth 86K: 79.9

What do the screens show for `COc1cc(-c2nnc3sc(-c4ccncc4)nn23)cc(OC)c1OC`?
Lung fibro prol: 99.1; HUVEC inhibit: 74.2; H69AR growth 86K: 60.8

Results for Oc1c(CN2CCc3ccccc3C2)cc(Cl)c2cccnc12 ?
PTEN del growth: 3.0*; Lung fibro prol: 13.5*; HUVEC inhibit: 5.9*; HCT116 bCat-KO: 2.9*; H69AR growth 86K: 2.0*

How did CC(C)Nc1nc(NC(C)C)nc(N(C#N)CCOc2ccc(Cl)cc2Cl)n1 do in these assays?
PTEN del growth: 59.8; Lung fibro prol: 83.6; HUVEC inhibit: 86.8; HCT116 bCat-KO: 65.0; H69AR growth 86K: 27.9*

What do the screens show for `Cc1ccc(C(=O)c2ccc([N+](=O)[O-])cc2)cc1`?
PTEN del growth: 97.5; Lung fibro prol: 104.8; HUVEC inhibit: 115.7; HCT116 bCat-KO: 97.6; H69AR growth 86K: 98.7

How did O=C1COc2ccc(C(=O)CSc3nnnn3-c3ccccc3)cc2N1 do in these assays?
PTEN del growth: 96.8; Lung fibro prol: 101.8; HUVEC inhibit: 103.3; HCT116 bCat-KO: 101.3; H69AR growth 86K: 103.3

What do the screens show for `COCCCNCCOCCOc1ccc(Cl)cc1C(C)(C)C`?
PTEN del growth: 1.1*; HCT116 bCat-KO: 0.9*

What do the screens show for `CCOc1ccc2nc(N3CCC(C(=O)N4CCN(c5ncccn5)CC4)CC3)sc2c1`?
Lung fibro prol: 98.7; HUVEC inhibit: 109.8; H69AR growth 86K: 38.3*

Results for Cc1ccc(S(=O)(=O)N(C)C)cc1NC(=O)CSc1ncc(C(F)(F)F)cc1Cl ?
PTEN del growth: 90.8; HCT116 bCat-KO: 1.3*

What do the screens show for `Cc1cc(SCC#N)n2nc(C)c(-c3ccc(Cl)cc3)c2n1`?
PTEN del growth: 90.2; Lung fibro prol: 82.1; HUVEC inhibit: 49.9; HCT116 bCat-KO: 100.8; H69AR growth 86K: 43.3

Results for COc1ccc(NC(=O)CSc2ccc3c4c(cccc24)C(=O)c2ccccc2-3)cc1 ?
PTEN del growth: 3.4*; HCT116 bCat-KO: 6.4

Results for c1coc(C2Nc3cccc4cccc(c34)N2)c1 ?
PTEN del growth: 89.5; Lung fibro prol: 98.5; HUVEC inhibit: 77.7; HCT116 bCat-KO: 92.5; H69AR growth 86K: 6.7*

What do the screens show for `O=C(c1cccc(F)c1)N1CCN(c2cccc(Cl)c2)CC1`?
PTEN del growth: 24.5; Lung fibro prol: 71.8; HUVEC inhibit: 65.0; HCT116 bCat-KO: 22.9; H69AR growth 86K: 18.3*

What do the screens show for `CSc1cc(-c2ccccc2)n(Cc2ccc(Cl)cc2Cl)c(=O)c1C#N`?
PTEN del growth: 102.2; Lung fibro prol: 94.2; HUVEC inhibit: 92.5; HCT116 bCat-KO: 95.6; H69AR growth 86K: 35.8*

What do the screens show for `Cc1cccc(-c2noc(CN(C(=O)c3ccc(Br)o3)C(C)C)n2)c1`?
PTEN del growth: 80.5; Lung fibro prol: 101.6; HUVEC inhibit: 117.4; HCT116 bCat-KO: 85.8; H69AR growth 86K: 91.8
